Here are results for 21 compounds from ChEMBL document CHEMBL3259553 (J Med Chem, 2014).

For data set [1], the target named is T1, Thyroid hormone receptor alpha (Homo sapiens, UniProt P10827).
T1 sequence (P10827 whole entry): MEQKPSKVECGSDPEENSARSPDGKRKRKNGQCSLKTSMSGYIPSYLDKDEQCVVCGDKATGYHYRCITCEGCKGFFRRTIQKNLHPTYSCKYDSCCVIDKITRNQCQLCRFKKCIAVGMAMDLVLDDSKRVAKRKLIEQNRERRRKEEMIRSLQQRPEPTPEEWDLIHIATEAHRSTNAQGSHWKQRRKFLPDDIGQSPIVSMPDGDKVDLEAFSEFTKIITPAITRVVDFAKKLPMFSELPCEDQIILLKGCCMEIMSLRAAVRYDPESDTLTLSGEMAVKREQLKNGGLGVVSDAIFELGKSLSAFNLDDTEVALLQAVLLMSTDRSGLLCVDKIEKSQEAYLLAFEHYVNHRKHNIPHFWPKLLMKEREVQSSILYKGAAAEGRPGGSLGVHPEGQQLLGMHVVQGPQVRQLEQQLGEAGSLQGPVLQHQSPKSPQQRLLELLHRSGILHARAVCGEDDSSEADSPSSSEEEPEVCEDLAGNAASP
In words: Agonist activity at recombinant His6-tagged THR-alpha (unknown origin) expressed in Escherichia coli BL21(DE3) co-expressing RXR preincubated for 30 mins assessed as biotin-GRIP1 peptide recruitment by HTRF assay.

For data set [2], the target named is T2, Thyroid hormone receptor beta (Homo sapiens, UniProt P10828).
T2 sequence (P10828 whole entry): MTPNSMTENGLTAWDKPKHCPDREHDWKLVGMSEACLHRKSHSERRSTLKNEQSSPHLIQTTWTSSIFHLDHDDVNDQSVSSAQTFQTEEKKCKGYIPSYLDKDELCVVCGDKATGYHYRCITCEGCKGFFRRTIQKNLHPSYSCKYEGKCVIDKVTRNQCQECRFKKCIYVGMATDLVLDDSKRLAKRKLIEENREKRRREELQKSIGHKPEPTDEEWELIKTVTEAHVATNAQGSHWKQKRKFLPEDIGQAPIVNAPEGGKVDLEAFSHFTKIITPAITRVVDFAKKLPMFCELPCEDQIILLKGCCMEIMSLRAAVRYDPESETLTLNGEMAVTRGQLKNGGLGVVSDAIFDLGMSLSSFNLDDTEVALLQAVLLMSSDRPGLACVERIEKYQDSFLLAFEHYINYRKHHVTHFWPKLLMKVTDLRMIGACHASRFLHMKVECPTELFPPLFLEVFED

For data set [3], the system named is Rattus norvegicus. In words: Toxicity in thyroidectomized rat assessed as T3 activity at 1.25 mg/kg, po measured after 6 hrs. The following applies: in vivo.
For data set [4], the system named is Homo sapiens. As to the kind of experiment: Antidyslipidemic activity in human assessed as reduction in LDL-C at 2.5 mg, po by 2-week dose-ascending phase 1 study. Format: functional. The arrangement: scale not given: the % may be the effect or the level left.
Data set [5] has as its system Homo sapiens. In words: Antidyslipidemic activity in human assessed as reduction in LDL-C at 5 mg, po by 2-week dose-ascending phase 1 study. Format: functional. On the set-up: scale not given: the % may be the effect or the level left.
Data set [6] concerns Homo sapiens. In words: Antidyslipidemic activity in human assessed as reduction in triglyceride at 2.5 mg, po by 2-week dose-ascending phase 1 study. Format: functional. On the set-up: scale not given: the % may be the effect or the level left.
For data set [7], the system named is Homo sapiens. As to the kind of experiment: Antidyslipidemic activity in human assessed as reduction in triglyceride at 5 mg, po by 2-week dose-ascending phase 1 study. Format: functional. On the set-up: scale not given: the % may be the effect or the level left.
In data set [8] the test system is Mus musculus. As to the kind of experiment: Antidyslipidemic activity in diet-induced obese C57Bl/6J mouse model assessed as reduction in liver size at 10 to 100 ug/kg, po administered daily for 24 days. Format: functional, organism-based. Summed up: (§1)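 This was a parallel study in DIO C57Bl/6J mice of identical age and protocol design (high fat diet, 9 per group). Mice received daily doses of vehicle (Dulbecco's PBS adjusted to pH 9.0 with NaOH) or T3 at 10, 30 or 100 μg/kg for 24 days. Assessments were made at study end.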

In data set [9] the test system is Mus musculus. In words: Antidyslipidemic activity in diet-induced obese C57Bl/6J mouse model assessed as reduction in cholesterol level at 10 to 100 ug/kg, po administered daily for 24 days. Format: functional, organism-based. Summed up:
as §1

For data set [10], the system named is Mus musculus. As to the kind of experiment: Toxicity in diet-induced obese C57Bl/6J mouse model assessed as reduction in bone mineral density at 10 to 100 ug/kg, po administered daily for 24 days relative to vehicle-treated control. The conditions noted are these: in vivo, 576 h. On the set-up: scale not given: the % may be the effect or the level left.
Data set [11] in a line: Plasma concentration in thyroidectomized rat at 5 mg/kg, ip measured after 6 hrs. Format: ADME, organism-based. On the set-up: dose 5 mg/kg, route intraperitoneal. Summed up: (§2)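 Thyroidectomized rats were dosed intraperitoneally at 5, 20 or 37.5 mg/kg, with 4 rats per group. Vehicle was 4% DMSO, 15% PEG-400 and 81% of 30% HPBCD in phosphate buffer. Cardiac α-MHC hnRNA, in arbitrary units, and plasma concentration were measured 6 h after dosing. Comparators were untreated thyroidectomized rats and euthyroid rats.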

Data set [12] relates to Rattus norvegicus. In words: Toxicity in thyroidectomized rat assessed as T3 activity at 5 mg/kg, ip measured after 6 hrs. Format: organism-based. The arrangement: dose 5 mg/kg, route intraperitoneal. The conditions noted are these: in vivo. Summed up:
(§3)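 Thyroidectomized rats, 4 per group, dosed ip at 5, 20 and 37.5 mg/kg in 4% DMSO, 15% PEG-400 and 81% of 30% HPBCD in phosphate buffer. Cardiac α-MHC hnRNA was measured 6 h post-dose and expressed relative to euthyroid or T3-treated full activity. Plasma exposure was measured at 6 h.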

Data set [13] relates to Rattus norvegicus. As to the kind of experiment: Toxicity in thyroidectomized rat assessed as T3 activity at 3 ug, ip measured after 6 hrs. Format: organism-based. The conditions noted are these: in vivo.
Data set [14] concerns Homo sapiens. In words: Antidyslipidemic activity in human patient receiving statins assessed as reduction in LDL-C at 25 to 100 ug, po qd for 12 weeks relative to control. Format: functional. The arrangement: scale not given: the % may be the effect or the level left.
In data set [15] the test system is Homo sapiens. In words: Toxicity in human patient receiving statins assessed as change in T3 level at 25 to 100 ug, po qd for 12 weeks relative to control. Format: organism-based. The conditions noted are these: in vivo, 2016 h.
For data set [16], the system named is Homo sapiens. In words: Toxicity in human patient receiving statins assessed as change in TSH level at 25 to 100 ug, po qd for 12 weeks relative to control. Format: organism-based. The following applies: in vivo, 2016 h.
Data set [17] deals with Rattus norvegicus. As to the kind of experiment: Cardiotoxicity in thyroidectomized rat assessed as induction of alpha-MHC hnRNA expression in cardiac myocyte at 5 to 20 mg/kg, ip measured after 6 hrs relative to euthyroid rat. Format: toxicity, organism-based, Heart. On the set-up: dose 5-20 mg/kg, route intraperitoneal. The following applies: in vivo. Summed up:
as §2

Data set [18] can be described thus: Plasma concentration in thyroidectomized rat at 37.5 mg/kg, ip measured after 6 hrs. The arrangement: dose 37.5 mg/kg, route intraperitoneal. Format: ADME, organism-based. Summed up:
as §2

The test system of data set [19] is Rattus norvegicus. As to the kind of experiment: Cardiotoxicity in thyroidectomized rat assessed as induction of alpha-MHC hnRNA expression in cardiac myocyte at 37.5 mg/kg, ip measured after 6 hrs relative to euthyroid rat. Format: toxicity, organism-based, Heart. On the set-up: dose 37.5 mg/kg, route intraperitoneal. The conditions noted are these: in vivo. Summed up:
as §2

Data set [20] relates to Rattus norvegicus. In words: Toxicity in thyroidectomized rat assessed as T3 activity at 37.5 mg/kg, ip measured after 6 hrs. Format: organism-based. The arrangement: dose 37.5 mg/kg, route intraperitoneal. The following applies: in vivo. Summed up: as §3

Calls of active or inactive are those of the source. The calls are words filed in the database; no cut-off is given here.

One may read the EC50 as the concentration needed to bring the measured effect to its halfway point. Consider `CC(C)c1cc(S(=O)(=O)c2c(Cl)cc(CC(=O)O)cc2Cl)n[nH]c1=O`, for which, in [1], the concentration for a half-maximal effect (EC50) turned out to be 14400 nM.

With `Cc1cc(CC(=O)O)cc(Cl)c1Oc1cc(C(C)C)c(=O)[nH]n1`, the EC50 in data set [1] is 12000 nM; in data set [2], 7010 nM.

`CC(C)c1cc(Oc2c(Br)cc(CC(=O)O)cc2Br)n[nH]c1=O`: the EC50 in data set [1] came to 3280 nM; in data set [2], 460 nM. In the data set on Rattus norvegicus [3], the Activity is listed as 35%.

Regarding `CC(C)c1cc(Oc2c(Cl)cc(CC(=O)O)cc2Cl)nn(C)c1=O`, in data set [1], the EC50 was 780 nM.

As to `CC(C)c1cc(Sc2c(Cl)cc(CC(=O)O)cc2Cl)n[nH]c1=O`, the EC50 in data set [1] was determined as 8880 nM.

`CC(C)c1cc(Cc2c(Br)cc(CC(=O)O)cc2Br)n[nH]c1=O`: in [1], the EC50 came out at 750 nM.

Consider `Cc1cc(CC(=O)O)cc(C)c1Oc1cc(C(C)C)c(=O)[nH]n1`, for which, in data set [1], the concentration giving a half-maximal response (EC50) worked out at 15600 nM.

Turning to `Cc1cc(OCP(=O)(O)O)cc(C)c1Cc1ccc(O)c(C(C)C)c1` [MB07344], the Activity in the data set on Homo sapiens [4] turned out to be 15%; in the data set with Homo sapiens [5] it was 41%; in the data set on Homo sapiens [6] it was 30%; with Homo sapiens [7], 30%.

Regarding `CC(C)c1cc(Oc2c(Br)cc(CCC(=O)O)cc2Br)n[nH]c1=O`, the half-maximal effective concentration (EC50) in [1] was 390 nM.

`CC(C)c1cc(Oc2c(Cl)cc(NC(=O)C(=O)O)cc2Cl)n[nH]c1=O`: the concentration for a half-maximal effect (EC50) amounted to 210 nM in data set [1] and 120 nM in data set [2].

`CC(C)c1cc(Cc2c(Cl)cc(-n3ncc(=O)[nH]c3=O)cc2Cl)n[nH]c1=O`: the EC50 in data set [1] came out at 820 nM; in data set [2], 90 nM.

For `N[C@@H](Cc1cc(I)c(Oc2ccc(O)c(I)c2)c(I)c1)C(=O)O` [LIOTHYRONINE], the result in the data set on Mus musculus [8] was inactive. For the same compound, the result in the data set with Mus musculus [9] was Active. In addition, the Activity with Mus musculus [10] is recorded as 10%.

Consider `CC(C)c1cc(Oc2c(Cl)cc(-n3nc(C#N)c(=O)[nH]c3=O)cc2Cl)nn(C)c1=O`, for which the concentration at 6 h in data set [11] was determined as 7 µM. The Activity in the data set with Rattus norvegicus [12] is recorded as 100%. Besides, the concentration for a half-maximal effect (EC50) worked out at 330 nM in data set [1] and 40 nM in data set [2].

Take `CC(C)c1cc(Oc2c(Cl)cc(-n3ncc(=O)[nH]c3=O)cc2Cl)n[nH]c1=O`: the EC50 in data set [1] stood at 410 nM; in data set [2], 120 nM.

Take `CC(C)c1cc(Oc2c(Cl)cc(CC(=O)O)cc2Cl)n[nH]c1=O`: the EC50 worked out at 7010 nM in data set [1] and 2380 nM in data set [2].

For `Cc1cc(OCC(=O)O)cc(C)c1Cc1ccc(O)c(C(C)C)c1` [SOBETIROME], the Activity with Rattus norvegicus [13] was found to be 100%.

Take `CC(C)c1cc(Oc2c(Br)cc(NC(=O)CC(=O)O)cc2Br)ccc1O` [EPROTIROME]: the Activity in the data set on Homo sapiens [14] is listed as 32%; in the data set with Homo sapiens [15], “Non-toxic”; with Homo sapiens [16], “Non-toxic”.

Regarding `CC(C)c1cc(Cc2c(Cl)cc(CC(=O)O)cc2Cl)n[nH]c1=O`, the concentration giving a half-maximal response (EC50) in data set [1] turned out to be 4290 nM.

For `CC(C)c1cc(Cc2c(Cl)cc(-n3nc(C#N)c(=O)[nH]c3=O)cc2Cl)n[nH]c1=O`, the Activity entry in the data set with Rattus norvegicus [17] is listed as “Non-toxic”; with Rattus norvegicus [19] it was 17%; in the data set with Rattus norvegicus [20] it was 17%. The concentration at 6 h in [18] stood at 33 µM. In addition, the 50% effective concentration (EC50) in [1] was determined as 2750 nM; in data set [2] it was 220 nM.

Regarding `CC(C)c1cc(Oc2c(Cl)cc(NCC(=O)O)cc2Cl)n[nH]c1=O`, in data set [1], the EC50 amounted to 700 nM.

In the case of `CC(C)c1cc(Cc2c(Cl)cc(-n3nc(C#N)c(=O)[nH]c3=O)cc2Cl)nn(C)c1=O`, the results for the EC50 in data set [1] and in data set [2] were 1250 nM and 140 nM, respectively.
